The target of one assay is human recombinant PDE5 (Homo sapiens, UniProt O76074). Description: PDE5 inhibition, IMAP fluorescence polarization assay. In kind it is biochemical. As to conditions: for inhibition at 50 µM: read-out: PDE5 % inh at 50 (μM); for reduction in PDE5 inhibitory activity of pyrazole vs pyrazoline: compounds 34 and 35 compared to compounds 1 and 4; for PDE5 inhibitory activity (in words): SAR statement vs parent compound. A general note: Polarisation of emitted light reports the rotation of a fluorescent probe.

For assay [1], the system named is intracellular cGMP levels in HEK293 cells. Description: Luciferase cGMP biosensor assay. It is filed as cell-based, human. As to conditions: pretreated with sodium nitroprusside. In outline:
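HEK293 cells stably expressing a GloSensor cGMP-40F construct (human PDE5A GAF-A fused to firefly luciferase) were G418-selected. Cells were seeded at 6×10⁴/well and attached overnight in DMEM + 10% FBS at 37°C, 5% CO2. They were preincubated at room temperature in CO2-independent medium with 10% FBS and 5 mmol/L luciferin. 50 μM sodium nitroprusside was added together with test compound, and luminescence was read every minute for 1 h.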

Each structure is given as a SMILES string. pIC50: −log10 of the molar value. A value given as a limit tells only on which side of the number the result lay.

This is an account of results in publication PMC7686114 (Bioorganic chemistry, 2020).

Usually pIC50 stands for the IC50 on a negative log10 scale, so that one unit is a factor of ten. For `CC(C)(C)C1=NN(c2ccc(C(=O)O)cc2)C(c2ccc(Cl)cc2)C1` (centres unmarked) [Compound 7, 4-(3-tert-Butyl-5-(4-chlorophenyl)-4,5-dihydro-1H-pyrazol-1-yl)benzoic acid], on human recombinant PDE5, the pIC50 is 5.48 and the inhibition at 50 µM is 85%.

On to `CC(C)(C)C1=NN(c2ccc(C(=O)O)cc2)C(c2ccc([N+](=O)[O-])cc2)C1` (centres unmarked) [Compound 21, 4-(3-tert-Butyl-5-(4-nitrophenyl)-4,5-dihydro-1H-pyrazol-1-yl)benzoic acid], for which the inhibition at 50 µM at human recombinant PDE5 was 91%. As to `Cc1ccc(-c2cc(C(F)(F)F)nn2-c2ccc(S(N)(=O)=O)cc2)cc1` [Celecoxib, celecoxib, reference compound], the inhibition at 50 µM on human recombinant PDE5 worked out at 66.5%. On to `CCOc1ccccc1C1CC(C(C)(C)C)=NN1c1ccc(C(=O)O)cc1` (centres unmarked) [Compound 18, 4-(3-(tert-Butyl)-5-(2-ethoxyphenyl)-4,5-dihydro-1H-pyrazol-1-yl)benzoic acid], for which, at human recombinant PDE5, the pIC50 was below 4.30 and the inhibition at 50 µM worked out at 42.5%. For the compound `CC(C)(C)c1cc(-c2ccc(F)cc2)n(-c2ccc(C(=O)O)cc2)n1` [Compound 35, 4-(3-tert-Butyl-5-(4-fluorophenyl)-1H-pyrazol-1-yl) benzoic acid], at human recombinant PDE5, the negative logarithm of the IC50 (pIC50) is 4.50, the “reduction in PDE5 inhibitory activity of pyrazole vs pyrazoline” value is 3–4 times and the inhibition at 50 µM was determined as 75%. Consider `CC(C)(C)C1=NN(c2ccc(C(=O)O)cc2)C(c2c(Cl)cccc2Cl)C1` (centres unmarked) [Compound 13, 4-(3-(tert-Butyl)-5-(2,6-dichlorophenyl)-4,5-dihydro-1H-pyrazol-1-yl)benzoic acid], for which, at human recombinant PDE5, the pIC50 was 4.54 and the inhibition at 50 µM is 99.1%.

Consider `CCOC(=O)c1ccc(N2N=C(C(C)(C)C)CC2c2ccc(Cl)cc2)cc1` (centres unmarked) [Compound 36, Ethyl 4-(3-tert-butyl-5-(4-chlorophenyl)-4,5-dihydro-1H-pyrazol-1-yl)benzoate], for which, on human recombinant PDE5, the “PDE5 inhibitory activity (in words)” value is recorded as “diminished the PDE5 inhibitory activity” and the inhibition at 50 µM worked out at 10.5%. For `CC(C)(C)C1=NN(c2ccc(C(=O)O)cc2)C(c2cccc(Br)c2)C1` (centres unmarked) [Compound 9, 4-(5-(3-Bromophenyl)-3-(tert-butyl)-4,5-dihydro-1H-pyrazol-1-yl)benzoic acid], the inhibition at 50 µM on human recombinant PDE5 was found to be 91.4%. As for `CC(C)(C)C1=NN(c2ccc(C(=O)O)cc2)C(c2ccccc2)C1` (centres unmarked) [Compound 1, 4-(3-tert-Butyl-5-phenyl-4,5-dihydro-1H-pyrazol-1-yl)benzoic acid], at human recombinant PDE5, the inhibition at 50 µM was 88%.

Turning to `CC(C)(C)C1=NN(c2ccc(C(=O)O)cc2)C(c2cccc([N+](=O)[O-])c2)C1` (centres unmarked) [Compound 20, 4-(3-tert-Butyl-5-(3-nitrophenyl)-4,5-dihydro-1H-pyrazol-1-yl)benzoic acid], on human recombinant PDE5, the pIC50 is 5.49 and the inhibition at 50 µM was determined as 87.6%. Turning to `CCOC(=O)c1ccc(N2N=C(C(C)(C)C)CC2c2cccc([N+](=O)[O-])c2)cc1` (centres unmarked) [Compound 37, Ethyl 4-(3-tert-butyl-5-(3-nitrophenyl)-4,5-dihydro-1H-pyrazol-1-yl)benzoate], on human recombinant PDE5, the “PDE5 inhibitory activity (in words)” value is “diminished the PDE5 inhibitory activity” and the inhibition at 50 µM was 16%.

For the compound `CC(C)(C)C1=NN(c2ccccc2C(=O)O)C(c2ccc(Cl)cc2)C1` (centres unmarked) [Compound 30, 2-(3-tert-Butyl-5-(4-chlorophenyl)-4,5-dihydro-1H-pyrazol-1-yl)benzoic acid], at human recombinant PDE5, the “PDE5 inhibitory activity (in words)” value was “diminished the activity” and the inhibition at 50 µM came out at 46%.

In the case of `CC(C)(C)C1=NN(c2ccc(C(=O)O)cc2)C(c2ccc(Br)cc2)C1` (centres unmarked) [Compound 10, 4-(5-(4-Bromophenyl)-3-tert-butyl-4,5-dihydro-1H-pyrazol-1-yl)benzoic acid], at human recombinant PDE5, the pIC50 is 5.14 and the inhibition at 50 µM was found to be 88%. Take `CC(C)(C)C1=NN(c2ccc(C(=O)O)cc2)C(c2ccccc2F)C1` (centres unmarked) [Compound 2, 4-(3-(tert-Butyl)-5-(2-fluorophenyl)-4,5-dihydro-1H-pyrazol-1-yl)benzoic acid]: the inhibition at 50 µM at human recombinant PDE5 was found to be 86.3%.

Take `CC(C)(C)C1=NN(c2ccc(C(=O)O)cc2)C(c2ccc(O)cc2)C1` (centres unmarked) [Compound 24, 4-(3-tert-Butyl-5-(4-hydroxyphenyl)-4,5-dihydro-1H-pyrazol-1-yl)benzoic acid]: the inhibition at 50 µM on human recombinant PDE5 was 77.1%.

Take `COc1ccc(C2CC(C(C)(C)C)=NN2c2ccc(C(=O)O)cc2)c(OC)c1` (centres unmarked) [Compound 16, 4-(3-tert-Butyl-5-(2,4-dimethoxyphenyl)-4,5-dihydro-1H-pyrazol-1-yl)benzoic acid]: the inhibition at 50 µM at human recombinant PDE5 worked out at 85.8%. Take `CC(C)(C)C1=NN(c2ccc(C(=O)O)cc2)C(c2ccc3ccccc3c2)C1` (centres unmarked) [Compound 26, 4-(3-(tert-Butyl)-5-(naphthalen-2-yl)-4,5-dihydro-1H-pyrazol-1-yl)benzoic acid]: on human recombinant PDE5, the pIC50 is 4.66 and the inhibition at 50 µM amounted to 80%. `CC(C)(C)C1=NN(c2ccc(C(=O)O)cc2)C(c2ccc(F)cc2)C1` (centres unmarked) [Compound 4, 4-(3-tert-Butyl-5-(4-fluorophenyl)-4,5-dihydro-1H-pyrazol-1-yl)benzoic acid]: on human recombinant PDE5, the pIC50 was 5.11 and the inhibition at 50 µM is 80%. Regarding `CC(C)(C)C1=NN(c2ccc(C(=O)O)cc2)C(c2ccco2)C1` (centres unmarked) [Compound 27, 4-(3-tert-Butyl-5-(furan-2-yl)-4,5-dihydro-1H-pyrazol-1-yl)benzoic acid], on human recombinant PDE5, the “PDE5 inhibitory activity (in words)” value was “detrimental to the activity” and the inhibition at 50 µM amounted to 23.6%. As to `CC(C)(C)C1=NN(c2ccc(C(=O)O)cc2)C(c2ccccc2Br)C1` (centres unmarked) [Compound 8, 4-(5-(2-Bromophenyl)-3-(tert-butyl)-4,5-dihydro-1H-pyrazol-1-yl)benzoic acid], the inhibition at 50 µM at human recombinant PDE5 was 100%. Turning to `CN1CC(=O)N2[C@H](c3ccc4c(c3)OCO4)c3[nH]c4ccccc4c3C[C@@H]2C1=O` [Tadalafil, tadalafil, reference compound], the “intracellular cGMP levels (luminescence), concentration dependence” value in assay [1] is reported as “concentration-dependent increase”. Consider `CC(C)(C)C1=NN(c2ccc(C(=O)O)cc2)C(c2ccc(-c3ccccc3)cc2)C1` (centres unmarked) [Compound 25, 4-(5-([1,1’-Biphenyl]-4-yl)-3-(tert-butyl)-4,5-dihydro-1H-pyrazol-1-yl)benzoic acid], for which, at human recombinant PDE5, the negative-log IC50 (pIC50) was 4.45 and the inhibition at 50 µM turned out to be 100%.

As for `CC(C)(C)C1=NN(c2ccc(C(=O)O)cc2)C(c2cccc(F)c2)C1` (centres unmarked) [Compound 3, 4-(3-(tert-Butyl)-5-(3-fluorophenyl)-4,5-dihydro-1H-pyrazol-1-yl)benzoic acid], on human recombinant PDE5, the pIC50 was 5.43 and the inhibition at 50 µM amounted to 94.4%. Take `COc1ccc(OC)c(C2CC(C(C)(C)C)=NN2c2ccc(C(=O)O)cc2)c1` (centres unmarked) [Compound 17, 4-(3-tert-Butyl-5-(2,5-dimethoxyphenyl)-4,5-dihydro-1H-pyrazol-1-yl)benzoic acid]: at human recombinant PDE5, the pIC50 is below 4.30 and the inhibition at 50 µM was 47%. On to `CC(C)(C)C1=NN(c2ccc(C(=O)O)cc2)C(c2ccc(Cl)c(Cl)c2)C1` (centres unmarked) [Compound 12, 4-(3-(tert-Butyl)-5-(3,4-dichlorophenyl)-4,5-dihydro-1H-pyrazol-1-yl)benzoic acid], for which the inhibition at 50 µM on human recombinant PDE5 turned out to be 100%. Consider `CC(C)(C)C1=NN(c2ccc(C(=O)O)cc2)C(c2ccc(C#N)cc2)C1` (centres unmarked) [Compound 23, 4-(3-tert-Butyl-5-(4-cyanophenyl)-4,5-dihydro-1H-pyrazol-1-yl)benzoic acid], for which, on human recombinant PDE5, the pIC50 was 4.86 and the inhibition at 50 µM was determined as 75%. `CC(C)(C)C1=NN(c2cccc(C(=O)O)c2)C(c2ccc(Cl)cc2)C1` (centres unmarked) [Compound 29, 3-(3-tert-Butyl-5-(4-chlorophenyl)-4,5-dihydro-1H-pyrazol-1-yl)benzoic acid]: the inhibition at 50 µM on human recombinant PDE5 turned out to be 100%. For the same compound, the “fold reduction in PDE5 inhibitory potency compared to compound 7” value at human recombinant PDE5 (vs compound 7 (4-COOH, 4-chlorophenyl)) was 3 fold. As to `CC(C)(C)C1=NN(c2ccc(C(=O)O)cc2)C(c2ccccc2Cl)C1` (centres unmarked) [Compound 5, 4-(3-(tert-Butyl)-5-(2-chlorophenyl)-4,5-dihydro-1H-pyrazol-1-yl)benzoic acid], the inhibition at 50 µM on human recombinant PDE5 amounted to 100%. For `CC(C)(C)c1cc(-c2ccccc2)n(-c2ccc(C(=O)O)cc2)n1` [Compound 34, 4-(3-tert-Butyl-5-phenyl-1H-pyrazol-1-yl)benzoic acid], on human recombinant PDE5, the pIC50 was 4.72, the “reduction in PDE5 inhibitory activity of pyrazole vs pyrazoline” value is 3–4 times and the inhibition at 50 µM is 72%. For `COc1ccc(C2CC(C(C)(C)C)=NN2c2ccc(C(=O)O)cc2)cc1` (centres unmarked) [Compound 15, 4-(3-tert-Butyl-5-(4-methoxyphenyl)-4,5-dihydro-1H-pyrazol-1-yl) benzoic acid], the inhibition at 50 µM at human recombinant PDE5 amounted to 95%. On human recombinant PDE5 (vs compound 22), the “fold increase in PDE5 inhibitory potency compared to methyl derivative 22” value is reported as 4 fold.

On to `CC(C)(C)C1=NN(c2ccc(C(=O)O)cc2)C(c2cccc(Cl)c2)C1` (centres unmarked) [Compound 6, 4-(3-(tert-Butyl)-5-(3-chlorophenyl)-4,5-dihydro-1H-pyrazol-1-yl)benzoic acid], for which the inhibition at 50 µM at human recombinant PDE5 came out at 95.7%. As to `CC(C)(C)C1=NN(c2ccc(C(=O)O)cc2)C(c2cccs2)C1` (centres unmarked) [Compound 28, 4-(3-tert-Butyl-5-(thiophen-2-yl)-4,5-dihydro-1H-pyrazol-1-yl)benzoic acid], at human recombinant PDE5, the “PDE5 inhibitory activity (in words)” value is recorded as “detrimental to the activity” and the inhibition at 50 µM turned out to be 28.1%. For `COc1ccccc1C1CC(C(C)(C)C)=NN1c1ccc(C(=O)O)cc1` (centres unmarked) [Compound 14, 4-(3-(tert-Butyl)-5-(2-methoxyphenyl)-4,5-dihydro-1H-pyrazol-1-yl)benzoic acid], at human recombinant PDE5, the pIC50 was below 4.30 and the inhibition at 50 µM stood at 49.8%.
